17 compounds from ChEMBL document CHEMBL1123479, “Substituted 1,3,4-thiadiazoles with anticonvulsant activity. 2. Aminoalkyl derivatives” (J Med Chem, 1986) can be followed below.

The species named for data set [1] is Mus musculus. Put plainly: Compound was evaluated for anticonvulsant activity in mice against metrazole seizures. The format is functional. The method in brief: (§1)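 Mouse screen with oral dosing; the ED50 is given in mg/kg, po. Signs of sedation, ataxia, loss of righting reflex and death were noted after oral dosing before anticonvulsant testing.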
For data set [2], the species on record is Mus musculus. The experiment in a line: Compound was evaluated for anticonvulsant activity in mice against electroshock seizures. The format is functional. The method in brief:
as §1

For data set [3], the species on record is Mus musculus. The experiment in a line: Compound was evaluated for inhibition of hind limb tonus (anticonvulsant activity) in mouse. It is filed as functional, Hindlimb. In short, it runs like this: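 Maximal electroshock in mice, ip dosing. The ED50 (mg/kg) is for blocking hind limb tonic extension at each compound's time of peak effect, which was determined in min. 95% confidence limits are reported.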

Data set [4] has as its system Mus musculus. Put plainly: Compound was evaluated for inhibition of hind limb tonus (anticonvulsant activity) in mouse maximal metrazole seizures (MMS) after peroral administration. The format is functional. The following applies: Hindlimb, po.
The species named for data set [5] is Mus musculus. The experiment in a line: Compound was evaluated for inhibition of hind limb tonus (anticonvulsant activity ) in mouse. The format is functional, Hindlimb. The method in brief:
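Maximal electroshock in mice, scoring abolition of hind-limb tonic extension. Compound given ip and tested at its time of peak effect. ED50 in mg/kg reported with 95% confidence limits.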

Data set [6] can be described thus: Compound was tested for rotarod test in mice and TD50 value at which 50% of trained animals fall off rotarod was reported. It is filed as organism-based. To be noted: mouse, in vivo. In short, it runs like this: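 Mice trained on the rotorod, then dosed po (tested at 1 h) or ip (tested at time of peak anticonvulsant effect). Neurotoxicity scored as falling off the rod.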

Molecules are shown by their SMILES.

Usually ED50 stands for the dose that gives a 50% effect, or the effect in half of the subjects. With `NCCc1nnc(-c2ccccc2-c2ccccc2)s1`, the median effective dose (ED50) in the data set listed under Mus musculus [1] was found to be 68 mg/kg; in the data set listed under Mus musculus [2], 50 mg/kg.
The like results for `CC(C)NCc1nnc(-c2ccccc2-c2ccccc2)s1` were, in that order, 35 mg/kg and 23 mg/kg.
The like results for `CNCc1nnc(-c2ccccc2)s1` were, in that order, over 200 mg/kg and over 200 mg/kg.
The like results for `NCCCc1nnc(-c2ccccc2-c2ccccc2)s1` were, in that order, over 200 mg/kg and over 200 mg/kg.
With `CC(N)c1nnc(-c2ccccc2-c2ccccc2)s1` (centres undefined), the results for the ED50 in the data set listed under Mus musculus [1] and in the data set filed under Mus musculus [2] were 32 mg/kg and 21 mg/kg, respectively.
The compound `NCc1nnc(-c2ccccc2-c2ccccc2)s1` yielded a Peak effect time in the data set filed under Mus musculus [3] of 10 min. In the data set on Mus musculus [4], the ED50 is 20 mg/kg.
In the data set listed under Mus musculus [2], `CCCCCCOc1ccccc1-c1nnc(CNC)s1` gave an ED50 of 44 mg/kg.
In the case of `Cc1ccccc1NCc1nnc(-c2ccccc2-c2ccccc2)s1`, the ED50 in the data set listed under Mus musculus [1] and in the data set listed under Mus musculus [2] was over 200 mg/kg throughout.
For the compound `NCc1nnc(Cc2ccccc2)s1`, the ED50 in the data set filed under Mus musculus [1] stood at 200 mg/kg; in the data set listed under Mus musculus [2], 110 mg/kg.
As to `CN(C)Cc1nnc(-c2ccccc2-c2ccccc2)s1`, the ED50 was determined as 35 mg/kg in the data set listed under Mus musculus [1] and 32 mg/kg in the data set listed under Mus musculus [2].
The matching figures for `c1ccc(CNCc2nnc(-c3ccccc3-c3ccccc3)s2)cc1`: 29 mg/kg and 37 mg/kg.
The matching figures for `CNCc1nnc(-c2ccccc2-c2ccccc2)s1`: 20 mg/kg and 25 mg/kg.
Take `NCc1nnc(Cc2ccccc2-c2ccccc2)s1`: the 50% effect level in the data set listed under Mus musculus [2] (ED50) was put at a dose of 30 mg/kg.
The same measure, in the same setting: the value for `CCCCCCOc1ccccc1-c1nnc(CN)s1` was 34 mg/kg.
In the data set filed under Mus musculus [3], `NC(=O)N1c2ccccc2C=Cc2ccccc21` [CARBAMAZEPINE] came in with a Peak effect time of 20 min.
The TD50 is the dose at which the toxic effect under study appears in half of the subjects. In the data set listed under Mus musculus [5], `CCC1(c2ccccc2)C(=O)NC(=O)NC1=O` [PHENOBARBITAL] registered a Peak effect time of 30 min. The compound also registered a TD50 in data set [6] of 86 mg/kg.
For `O=C1NC(=O)C(c2ccccc2)(c2ccccc2)N1` [PHENYTOIN], the Peak effect time in the data set filed under Mus musculus [5] came to 60 min.
